Measured values from ChEMBL document CHEMBL1275329, “Fruitful adrenergic α(2C)-agonism/α(2A)-antagonism combination to prevent and contrast morphine tolerance and dependence” (J Med Chem, 2010).

How the values were obtained:
[1] = biological target: T1, Alpha-2A adrenergic receptor (Homo sapiens) (UniProt P08913); assay: Antagonist activity at human alpha2A adrenoceptor expressed in CHO cells assessed as effect on agonist-induced extracellular acidification by microphysiometry; type: functional, cell-based
T1 sequence (whole entry): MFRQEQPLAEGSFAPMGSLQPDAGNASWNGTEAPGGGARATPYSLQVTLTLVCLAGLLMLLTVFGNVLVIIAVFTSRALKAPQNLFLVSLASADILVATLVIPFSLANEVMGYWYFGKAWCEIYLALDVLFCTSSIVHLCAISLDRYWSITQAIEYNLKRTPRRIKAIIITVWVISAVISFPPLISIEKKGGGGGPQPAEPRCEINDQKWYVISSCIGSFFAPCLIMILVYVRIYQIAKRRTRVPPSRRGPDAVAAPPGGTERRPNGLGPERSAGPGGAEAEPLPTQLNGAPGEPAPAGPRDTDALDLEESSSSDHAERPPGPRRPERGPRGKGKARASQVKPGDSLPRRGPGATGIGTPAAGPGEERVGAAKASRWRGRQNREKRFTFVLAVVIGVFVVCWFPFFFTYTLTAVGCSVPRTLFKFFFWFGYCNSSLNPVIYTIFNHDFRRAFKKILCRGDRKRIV
In short: (§1)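 CHO cells stably expressing one human α2-AR subtype were run on the Cytosensor microphysiometer with bicarbonate-free DMEM perfusion. […] Kb = M/(concentration ratio − 1), where the ratio is EC50 with antagonist over EC50 without. Reported as pKb, mean ± SEM of 3–6 experiments.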

[2] = biological target: T2, Alpha-2B adrenergic receptor (Homo sapiens) (UniProt P18089); assay: Antagonist activity at human alpha2B adrenoceptor expressed in CHO cells assessed as effect on agonist-induced extracellular acidification by microphysiometry; type: functional, cell-based; in short: as §1
T2 sequence (whole entry): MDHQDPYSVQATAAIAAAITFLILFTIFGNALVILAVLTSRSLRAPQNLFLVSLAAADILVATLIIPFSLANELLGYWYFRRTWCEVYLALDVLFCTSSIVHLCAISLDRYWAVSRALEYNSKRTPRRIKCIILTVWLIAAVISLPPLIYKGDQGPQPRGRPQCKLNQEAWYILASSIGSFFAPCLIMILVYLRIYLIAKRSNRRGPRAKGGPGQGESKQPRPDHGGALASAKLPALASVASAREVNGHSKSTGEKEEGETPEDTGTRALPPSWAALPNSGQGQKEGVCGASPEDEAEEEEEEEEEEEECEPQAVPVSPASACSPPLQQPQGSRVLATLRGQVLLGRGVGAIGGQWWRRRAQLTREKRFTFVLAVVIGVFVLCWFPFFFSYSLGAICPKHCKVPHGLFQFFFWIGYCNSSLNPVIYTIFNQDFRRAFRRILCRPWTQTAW

[3] = biological target: T3, Alpha-2C adrenergic receptor (Homo sapiens) (UniProt P18825); assay: Antagonist activity at human Alpha-2C adrenoceptor expressed in CHO cells assessed as effect on agonist-induced extracellular acidification by microphysiometry; type: functional, cell-based; in short: as §1
T3 sequence (whole entry): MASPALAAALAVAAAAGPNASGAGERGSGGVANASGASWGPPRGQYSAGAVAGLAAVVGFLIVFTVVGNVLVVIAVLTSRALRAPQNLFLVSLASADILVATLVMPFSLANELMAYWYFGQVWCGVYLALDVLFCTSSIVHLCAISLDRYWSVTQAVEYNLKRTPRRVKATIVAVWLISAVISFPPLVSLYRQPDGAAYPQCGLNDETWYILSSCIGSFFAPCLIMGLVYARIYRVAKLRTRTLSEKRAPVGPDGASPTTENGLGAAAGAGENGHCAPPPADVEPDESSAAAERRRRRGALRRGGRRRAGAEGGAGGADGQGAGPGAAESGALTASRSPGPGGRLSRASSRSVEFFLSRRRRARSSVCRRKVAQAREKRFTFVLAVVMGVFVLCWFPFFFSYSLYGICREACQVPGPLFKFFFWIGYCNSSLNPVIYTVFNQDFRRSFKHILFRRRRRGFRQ

[4] = biological target: T4, Alpha-2A adrenergic receptor (Homo sapiens, UniProt P08913); assay: Displacement of [3H]RX821002 from human alpha2A adrenoceptor expressed in CHO cells; type: cell-based
T4 sequence (P08913 whole entry): T1 sequence (whole entry)
In short: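 Crude membranes from CHO cells expressing human α2A-AR were incubated in Tris-Mg buffer (50 mM Tris-HCl, 0.5 mM MgCl₂, pH 7.5). Ki came from one- or two-site nonlinear regression and is given as pKi.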

[5] = biological target: T5, Alpha-2B adrenergic receptor (Homo sapiens, UniProt P18089); assay: Displacement of [3H]RX821002 from human alpha2B adrenoceptor expressed in CHO cells; type: cell-based
T5 sequence (P18089 whole entry): T2 sequence (whole entry)
In short: (§2)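 Buffer was Tris-Mg (50 mM Tris-HCl, 0.5 mM MgCl2, pH 7.5), competitor 10^-9 to 10^-4 M, 30 min at room temperature. Bound ligand was filtered and counted. Ki by nonlinear one- or two-site fit, reported as pKi.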

[6] = biological target: T5, Alpha-2B adrenergic receptor; assay: Agonist activity at human alpha2B adrenoceptor expressed in CHO cells assessed as induction of extracellular acidification by microphysiometry
[7] = biological target: T6, Alpha-2C adrenergic receptor (Homo sapiens, UniProt P18825); assay: Displacement of [3H]RX821002 from human Alpha-2C adrenoceptor expressed in CHO cells; type: cell-based; in short: as §2
T6 sequence (P18825 whole entry): T3 sequence (whole entry)

[8] = biological target: T6, Alpha-2C adrenergic receptor; assay: Agonist activity at human Alpha-2C adrenoceptor expressed in CHO cells assessed as induction of extracellular acidification by microphysiometry; type: functional, cell-based
In short: (§3)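 Cytosensor microphysiometry on CHO cells stably expressing one human α2-AR subtype, seeded at 3 × 10⁵ cells/cup and grown 24 h at 37 °C. Cells were perfused with bicarbonate-free DMEM and exposed to agonist for 4 min, with 30 min washes between exposures. The read-out is the change in acidification rate: peak after agonist minus the mean of three prior readings. Mean ± SEM, 3–6 experiments.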

[9] = biological target: T3, Alpha-2C adrenergic receptor (Homo sapiens); assay: Agonist activity at human Alpha-2C adrenoceptor expressed in CHO cells assessed as induction of extracellular acidification by microphysiometry relative to (-)noradrenaline; type: functional, cell-based
In short: as §3, with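 “readings. […]” for “readings.”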

[10] = biological target: T4, Alpha-2A adrenergic receptor; assay: Agonist activity at human alpha2A adrenoceptor expressed in CHO cells assessed as induction of extracellular acidification by microphysiometry; type: functional, cell-based
In short: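 CHO cells stably expressing human α2A-AR were seeded at 3 × 10⁵ cells/cup and held 24 h at 37 °C under 5% CO₂. They were then perfused at 100 μL/min with bicarbonate-free DMEM containing glutamine and NaCl. Agonist exposure lasted 4 min, with 30 min washes between exposures.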

SMILES | pKb [1] | pKb [2] | Intrinsic activity [9] | also measured
CC(Oc1ccccc1)C1=NCCN1 (racemic) | 7.01 | 6.2 |  | pKb [3]: 6.85
CC(Oc1ccccc1C1CC1)C1=NCCN1 (racemic) | 7 |  | 0.9 | Ki [4]: 22.9 nM; Ki [5]: 309 nM; EC50 [6]: 3160 nM; Ki [7]: 79.4 nM; EC50 [8]: 39.8 nM
CC(Oc1ccccc1-c1cccc(O)c1)C1=NCCN1 (racemic) | 6.2 |  | 1.15 | 
C[C@H](Oc1ccccc1-c1ccccc1)C1=NCCN1 |  |  | 0.9 | 
C[C@@H](Oc1ccccc1-c1cccc([N+](=O)[O-])c1)C1=NCCN1 | 7.11 | 6.07 | 0.8 | 
C[C@@H](Oc1ccccc1-c1ccccc1)C1=NCCN1 |  |  | 0.7 | 
C[C@H](Oc1ccccc1-c1cccc([N+](=O)[O-])c1)C1=NCCN1 | 7.35 | 5.93 | 0.45 | 
Clc1cccc(Cl)c1NC1=NCCN1 |  |  | 0.6 | 
C[C@H](Oc1ccccc1-c1ccsc1)C1=NCCN1 |  |  | 0.9 | Ki [4]: 44.7 nM; EC50 [10]: 63.1 nM; Ki [5]: 447 nM; EC50 [6]: 1000 nM; Ki [7]: 126 nM; EC50 [8]: 6.31 nM
